From PMC10617019 (Nature cell biology, 2023)

Key:
[1] = system: RIPK1, RIPK3 and MLKL activation; experiment: RIPK1, RIPK3 and MLKL activation by EGLN inhibitors; type: cell-based, mouse; conditions: MEFs; for hallmarks of RIPK1, RIPK3 and MLKL activation, inhibitor alone: immunoblotting; for concentration needed to activate RIPK1 and necroptosis: concentration series
[2] = system: RIPK1 proline hydroxylation (EGLN); experiment: RIPK1 proline hydroxylation in cells, pan-hydroxylation antibody; type: cell-based, murine; conditions: MEFs with Flag-mRIPK1; CoCl2 400 μM, 16 h
Summary of the method: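 MEFs were transduced with a Flag-mouse RIPK1 expression vector for 24 h, then treated with CoCl2 (400 μM) for a further 16 h. Lysates were immunoprecipitated with anti-Flag and the complexes immunoblotted with an anti-pan-hydroxylation antibody. Three independent experiments were run.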

[3] = system: pVHL interaction with RIPK1; experiment: pVHL-RIPK1 interaction in cells; type: cell-based; conditions: DFO 200 μM; co-immunoprecipitation
Summary of the method: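 RIPK1⁻/⁻ HT-29 cells were infected with expression vectors and treated with DFO 200 μM. Immunocomplexes were washed three times (20 mM Tris pH 8.0, 100 mM NaCl, 1 mM EDTA, 0.5% NP-40), resolved by SDS-PAGE and immunoblotted.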

[4] = system: WT and Ripk1 P196A/P196A mice; experiment: FG-4592 in WT and Ripk1 P196A/P196A mice; type: in vivo; conditions: FG-4592 25 mg kg^−1 i.p., 7 days
MEFs [5] = experiment: cell death with EGLN inhibitor, MEFs; type: cell-based, mouse
Summary of the method: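 MEFs in DMEM/10% FBS/1% penicillin-streptomycin were treated with graded test compound concentrations. Cell death was measured by propidium iodide uptake, counting PI-positive versus total cells by fluorescence microscopy (mean ± s.d., n = 3 biological samples). p-RIPK1-S166 and p-MLKL-S345 were immunoblotted across the concentration series after 48 h, and at 400 μM over a time course.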

HT-29 cells [6] = experiment: RIPK1 activation and necroptosis by FG-4592, HT-29 cells; type: cell-based
[7] = system: Pro195 hydroxylation of RIPK1; experiment: RIPK1 Pro195/Pro196 hydroxylation in cells; type: cell-based; conditions: high doses only
[8] = system: proline hydroxylation of RIPK1 at Pro196; experiment: RIPK1 Pro196 hydroxylation in mouse liver in vivo; conditions: WT mouse liver; i.p. 50 or 250 mg kg^−1 every 24 h for 2 d; n = 3
Mlkl knockout cells = experiment: FG-4592-induced cell death in WT and Mlkl knockout cells; type: cell-based; conditions: n = 3
WT mice (liver) = experiment: FG-4592 in vivo, WT mice: liver damage, RIPK1 activation, cell death, cytokines
MEFs [9] = experiment: TSZ-induced cell death with FG-4592, MEFs; type: cell-based, mouse; conditions: FG-4592 200 μM; TNFα 10 ng/mL, SM164 50 nM, zVAD.fmk 20 μM; n = 3
Summary of the method: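 MEFs were given TNFα 10 ng/mL, SM164 50 nM and zVAD.fmk 20 μM, with or without test compound at 200 μM. Cell death was read by propidium iodide uptake: PI-positive and total cells were counted under an inverted fluorescence microscope. n = 3 biological independent samples, mean ± s.d., two-way ANOVA.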

[10] = system: human skin fibroblast cells; experiment: hypoxia-induced cell death, human skin fibroblasts; type: cell-based; conditions: 1% O2, 48 h; primary fibroblasts; propidium iodide uptake; n = 3
Summary of the method: (§1)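 Jurkat, THP-1 and primary fibroblasts were exposed to 1% O2 for 48 h. Cell death was measured by propidium iodide uptake, counting PI-positive and total cells under an inverted fluorescence microscope. Values are mean ± s.d., n = 3 biological samples, compared by unpaired two-tailed t-test.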

HT-29 cells [11] = experiment: hypoxia-induced cell death, HT-29; type: cell-based; conditions: 1% O2; Nec-1s 25 μM; propidium iodide uptake; n = 3
Summary of the method: (§2)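 HT-29 and L929 cells were held at 1% O2 with or without 25 μM Nec-1s; L929 were kept in DMEM with 10% FBS and 1% penicillin/streptomycin. Cell death was measured by propidium iodide uptake, counting PI-positive and total cells under an inverted fluorescence microscope. Values are mean ± s.d., n = 3 biological samples.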

Vhl LKO mice (liver) = experiment: Nec-1s in Vhl LKO mice; type: in vivo, mouse; conditions: Nec-1s in drinking water, 7 days; n = 6
Ripk1 P196A/P196A mice = experiment: Nec-1s in Ripk1 P196A/P196A mice; type: in vivo, mouse; conditions: Nec-1s in drinking water, 7 d; n = 5-6
Vhl knockout MEFs = experiment: hypoxia-induced necroptosis in Vhl-deleted MEFs; type: cell-based, mouse; conditions: 1% O2; Nec-1s printed as 25 M; propidium iodide uptake; n = 3
THP-1 cells = experiment: hypoxia-induced cell death, THP-1; type: cell-based; conditions: 1% O2, 48 h; propidium iodide uptake; n = 3
Summary of the method: as §1

primary Ripk1 P196A MEFs = experiment: TSZ or TNFα/SM-164-induced cell death and p-RIPK1-S166 in Ripk1 P196A MEFs; type: cell-based, mouse; conditions: Nec-1s 20 μM, n = 3
L929 cells = experiment: hypoxia-induced cell death, L929; type: cell-based; conditions: 1% O2; Nec-1s 25 μM; propidium iodide uptake; n = 3
Summary of the method: as §2

786-O cells = experiment: TNFα/5z7/SM-164-induced RDA in 786-O cells; type: cell-based; conditions: Nec-1s 10 μM; TNFα 10 ng/mL; SM-164 50 nM; 5z7 500 nM; n = 3
Summary of the method: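 VHL-deficient 786-O cells were treated with TNFα, 5z7 and SM-164, with or without Nec-1s, for different times. Viability was read by ATP-Glo luminescence, expressed as a percentage of untreated wells after subtracting the blank-well background.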

[12] = system: human RIPK1 and RIPK1-P195A mutant; experiment: p-RIPK1-S166 in 293T cells overexpressing WT or P195A RIPK1; type: cell-based; conditions: overexpressed RIPK1, 10 μM Nec-1s, n = 3
Egln1−/− MEFs = experiment: TSZ- or TNFα/5z7-induced cell death, Egln1−/− MEFs; type: cell-based, mouse; conditions: induced by TSZ or by TNFα + 5z7 (200 nM); n = 3
Summary of the method: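 Knockout MEFs were given TNFα 10 ng/mL + SM164 50 nM + zVAD.fmk 20 μM, or TNFα 10 ng/mL + 5z7 200 nM, each ± RIPK1-inhibitor test compound. TSZ death was read by PI uptake: PI-positive and total cells counted by fluorescence microscopy. TNFα/5z7 viability was read by ATP-Glo luminescence, background-subtracted, as % of untreated wells. n = 3 biological samples, mean ± s.d., two-way ANOVA.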

Jurkat cells = experiment: hypoxia-induced cell death, Jurkat; type: cell-based; conditions: 1% O2, 48 h; propidium iodide uptake; n = 3
Summary of the method: as §1

cIAP1 = conditions: cited from earlier work
monocytes = conditions: cited from earlier work
EGLN1 = experiment: in vitro hydroxylation assay with recombinant EGLN1; type: biochemical; conditions: 37 °C, 1 h, pH 7.5, 50 μM EGLN1, 100 μM substrate; mass spectrometry
mutant RIPK1-P195A = experiment: in vitro kinase assay, RIPK1-P195A; type: biochemical, human; conditions: 100 μM ATP, 30 °C, 30 min, p-RIPK1-S166 immunoblot
WT RIPK1 = experiment: in vitro kinase assay, WT RIPK1; type: biochemical, human; conditions: 100 μM ATP, 30 °C, 30 min, p-RIPK1-S166 immunoblot

Molecule: [Cl][Co][Cl] [CoCl2, cobalt chloride]
- hallmarks of RIPK1, RIPK3 and MLKL activation, inhibitor alone [1]: showed the hallmarks of RIPK1, RIPK3 and MLKL activation
- concentration needed to activate RIPK1 and necroptosis [1]: Only high concentrations
- RIPK1 proline hydroxylation (pan-hydroxylation antibody) [2]: could be blocked

Molecule: CC(=O)N(O)CCCCCNC(=O)CCC(=O)N(O)CCCCCNC(=O)CCC(=O)N(O)CCCCCN [DFO, deferoxamine]
- pVHL interaction with RIPK1 [3]: markedly decreased pVHL interaction with RIPK1 in cells
- hallmarks of RIPK1, RIPK3 and MLKL activation, inhibitor alone [1]: showed the hallmarks of RIPK1, RIPK3 and MLKL activation
- concentration needed to activate RIPK1 and necroptosis [1]: Only high concentrations

Molecule: Cc1nc(C(=O)NCC(=O)O)c(O)c2ccc(Oc3ccccc3)cc12 [FG-4592]
- HIF pathway induction, RIPK1 activation and cell death [4]: can only induce the HIF pathway, without induction of RIPK1 activation and cell death
- sensitization to hypoxia-induced cell death (MEFs [5]; 1% O2 with or without 200 μM FG-4592, n = 3): could sensitize cell death induced by hypoxia
- RIPK1 activation and necroptosis (MEFs [5]; MEFs, relatively high concentration, up to 400 μM at indicated times, 48 h): activated RIPK1 and induced necroptosis
- RIPK1 activation and necroptosis (HT-29 cells [6]; relatively high concentration): activated RIPK1 and induced necroptosis
- RIPK1 hydroxylation, RIPK1 activity and cell death, dose dependence [7]: led to a decrease in the hydroxylation of RIPK1 and corresponding increases in RIPK1 activity and cell death
- concentration needed to activate RIPK1 and necroptosis [1]: Only high concentrations
- RIPK1 Pro196 hydroxylation in vivo [8]: can also reduce the proline hydroxylation of RIPK1 at Pro196 in vivo
- effect of Mlkl deletion on FG-4592-induced cell death (Mlkl knockout cells): deletion of Mlkl decreased cell death induced by FG-4592 treatment
- liver damage, TUNEL^+ cells and p-RIPK1-S166 in liver (WT mice (liver); FG-4592 250 mg kg^−1 i.p., every 24 h for 2 d): caused substantial liver damage, with a large number of TUNEL^+ cells and increased p-RIPK1-S166
- RIPK1 activation or cell death in liver (WT mice (liver); FG-4592 25 or 50 mg kg^−1 i.p., n = 5): did not induce RIPK1 activation or cell death
- sensitization to TSZ-induced cell death (MEFs [9]): could sensitize cells to cell death induced by TSZ treatment

Molecule: CN1C(=O)NC(Cc2c[nH]c3c(Cl)cccc23)C1=O (centres unmarked) [Nec-1s, necrostatin-1s]
- hypoxia-induced cell death with Nec-1s [10]: decreased
- hypoxia-induced cell death with Nec-1s (HT-29 cells [11]): decreased
- RIPK1 activation, cell death and inflammation in Vhl LKO mice (Vhl LKO mice (liver)): blocked RIPK1 activation, cell death and inflammation in Vhl hepatocyte-specific knockout mice
- cell death and inflammation in Ripk1 P196A/P196A mice with Nec-1s (Ripk1 P196A/P196A mice): decreased cell death and inflammation in Ripk1^P196A/P196A mice
- hypoxia-induced necroptosis in Vhl-deleted MEFs with Nec-1s (Vhl knockout MEFs): could be decreased with the administration of Nec-1s
- hypoxia-induced cell death with Nec-1s (THP-1 cells): decreased
- increased cell death and RIPK1 activation with Nec-1s (primary Ripk1 P196A MEFs): both the increased cell death and RIPK1 activation were inhibited
- hypoxia-induced cell death with Nec-1s (L929 cells): decreased
- RDA induced by TNFα, 5z7 and SM-164 with Nec-1s (786-O cells): could be blocked by Nec-1s
- inhibition of p-RIPK1-S166 (WT and P195A RIPK1) [12]: effectively inhibited
- cell death of Egln1−/− MEFs with Nec-1s (Egln1−/− MEFs): blocked the cell death of Egln1^−/− MEFs induced by either TSZ or a combination of TNFα and 5z7
- hypoxia-induced cell death with Nec-1s (Jurkat cells): decreased

Molecule: COC(=O)CNC(=O)C(=O)OC [dimethyloxalylglycine]
- cIAP1 expression (cIAP1): caused a decrease in cellular inhibitor of apoptosis protein-1 (cIAP1) expression
- RIPK1 activation and caspase-independent cell death (monocytes): induce RIPK1 activation and caspase-independent cell death in monocytes

Molecule: COc1nccnc1NS(=O)(=O)c1ccc(NC(=O)/C=C/c2ccc([N+](=O)[O-])s2)cc1 [necrosulfonamide]
- suppression of FG-4592-induced cell death (HT-29 cells [6]; 10 μM necrosulfonamide, 48 h, n = 3): can also suppress cell death induced by treatment with FG-4592 in HT-29 cells

Molecule: KNGGTLYYMAPEHLNDVNAKP [synthetic RIPK1 peptide]
- hydroxylation by recombinant EGLN1 (EGLN1): recombinant EGLN1 hydroxylated a synthetic RIPK1 peptide containing Pro195

Molecule: recombinant pVHL: purified recombinant von Hippel–Lindau protein
- inhibition of RIPK1 kinase activity (mutant RIPK1-P195A): but not mutant RIPK1-P195A
- inhibition of RIPK1 kinase activity (WT RIPK1): could dramatically inhibit induction of the kinase activity of WT RIPK1
